Screening results: PubChem, several laboratories
Rev-erbA mod – modulators of Rev-erb alpha DNA binding, primary screen, biochemical, FITC-DNA, fluorescence polarization, uHTS. activity, % at 10 µM. actives 0.79% (n = 370,000). Rev-erbα–FITC-DNA binding, 90 min. Nuclear receptor subfamily 1 group D member 1 (Homo sapiens), P20393;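 active = activity above about 14%, limit read from the data; passing the limit was not always enough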
Target sequence (P20393 whole entry, looked up): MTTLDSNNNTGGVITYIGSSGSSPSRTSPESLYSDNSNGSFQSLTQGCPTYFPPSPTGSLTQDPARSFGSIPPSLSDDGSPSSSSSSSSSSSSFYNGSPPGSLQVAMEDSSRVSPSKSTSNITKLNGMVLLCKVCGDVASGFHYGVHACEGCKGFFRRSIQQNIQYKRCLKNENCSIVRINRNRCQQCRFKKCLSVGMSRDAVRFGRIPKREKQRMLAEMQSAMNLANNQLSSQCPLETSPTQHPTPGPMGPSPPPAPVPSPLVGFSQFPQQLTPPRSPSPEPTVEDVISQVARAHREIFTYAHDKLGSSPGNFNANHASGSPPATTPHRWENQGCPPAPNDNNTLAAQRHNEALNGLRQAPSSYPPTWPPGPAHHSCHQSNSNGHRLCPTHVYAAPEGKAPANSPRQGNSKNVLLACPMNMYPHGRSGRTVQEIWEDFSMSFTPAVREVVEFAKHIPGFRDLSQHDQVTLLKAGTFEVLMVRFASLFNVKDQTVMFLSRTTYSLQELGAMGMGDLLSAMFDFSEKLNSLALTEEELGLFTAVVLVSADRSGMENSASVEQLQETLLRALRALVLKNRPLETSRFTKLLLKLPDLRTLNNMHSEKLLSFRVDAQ
PG9 binder – binders of HIV-1 gp120 antibody PG9, primary screen, biochemical, TR-FRET. inhibition, % at 6.7 µM. actives 0.43% (n = 360,000). TR-FRET gp120-PG9 antibody binding. HIV-1 gp120 / PG9 antibody interaction; in the data active = inhibition above about 8.5%
NR2E3 ag-1 – NR2E3 agonists in two-hybrid cells, primary screen, cell-based, luminescence, CHO-S, Gal4-NCOR/VP16-NR2E3; inhibition of corepressor binding, % at 3.98 µM; luciferase; actives 0.35% (n = 360,000); Photoreceptor-specific nuclear receptor (Homo sapiens), Q9Y5X4;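 active = inhibition above the mean of all tested compounds plus 3 SD, cut at about 70% in these data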;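 also: higher means lower luciferase signal from less NR2E3 corepressor binding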
NR2E3 ag-2 – inhibitors of NR2E3-RetCOR corepressor binding, primary screen, NR2E3 agonist project, biochemical, TR-FRET, GST-NR2E3, biotin-RetCOR; 1536-well; AID 2300, 2010; actives 0.12% (n = 320,000); inhibition of corepressor binding, % at 4.78 µM;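 active = percent inhibition above the cutoff of mean plus 3 SD of all tested compounds, set per screening campaign, cut at about 20% in these data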
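System: GST-NR2E3 and biotin-RetCOR proteins; probe or stimulus: 7 nM biotin-RetCOR; doses: compound at 4.8 µM, single dose; schedule: Compound–protein incubation for 5 h at 4 °C; detection: time-resolved FRET; read-out: percent inhibition; controls: biotin wells as high control, 0.6% DMSO wells as low control; format: 1536-well plates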
NR2E3 ag conf – NR2E3 agonist confirmation in cells, cell-based, luminescence, CHO-S two-hybrid | shares compounds with NR2E3 ag-1 | CHO-S mammalian two-hybrid NR2E3-NCOR, luciferase luminescence | inhibition, % at 3.98 µM | actives 51% (n = 2,300) | AID 624378, 2012;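 active = average inhibition above a cutoff equal to the mean inhibition of all tested compounds plus one SD, cut at about 70% in these data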
VP16 counter – GAL4-VP16 reporter modulators, confirmation, counter-screen for NR2E3 agonist project, cell-based, luminescence, CHO-S, high throughput; inhibition, % at 3.98 µM; actives 29% (n = 2,300); CHO-S GAL4-VP16 luciferase reporter; shares compounds with NR2E3 ag-1;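 active = mean inhibition above a cutoff equal to the average over all tested compounds plus one standard deviation, cut at about 70% in these data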;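 also: luciferase from a UAS reporter driven by GAL4-VP16 transactivation; higher means less reporter light so more repression of VP16 activity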
A number is an active result. An excerpt weighted towards active compounds, which were near 1.4% of everything screened.

`CCCN1CC(=O)N2[C@H](C[C@@]3(n4ccc5ccccc54)c4ccccc4N(S(=O)(=O)c4ccccc4)[C@@H]23)C1=O` gave Rev-erbA mod inactive.
Screening COc1ccccc1NC(=O)c1sc2ncn(CC(=O)N3CCC(C)CC3)c(=O)c2c1C returned Rev-erbA mod inactive, PG9 binder inactive, NR2E3 ag-1 inactive and NR2E3 ag-2 inactive.
For N#Cc1c(C(F)(F)F)cc(-c2ccc(Cl)cc2)[nH]c1=O the results were Rev-erbA mod inactive, PG9 binder inactive, NR2E3 ag-1 inactive and NR2E3 ag-2 inactive.
Screening CCNC(=O)O[C@@H]1C=C[C@@H](C#Cc2ccc(C(C)(C)C)cc2)O[C@@H]1COC(C)=O returned Rev-erbA mod inactive and PG9 binder inactive.
`O=C(O)[C@@H](S)[C@@H](S)C(=O)O` gave Rev-erbA mod inactive.
Cc1ccc(CCNc2ncnc(Cl)c2N)cc1 was read as Rev-erbA mod inactive, PG9 binder inactive, NR2E3 ag-1 78, NR2E3 ag conf 92 and VP16 counter 74.
C[C@@H]1CC2C3CCC4=CC(=O)C=C[C@]4(C)[C@@]3(F)[C@@H](O)C[C@]2(C)[C@H]1C(=O)CO (stereo partly drawn) was read as Rev-erbA mod inactive.
Screening CCN(CC)S(=O)(=O)c1cccc(C(=O)OCC(=O)c2ccc3c(c2)NC(=O)CO3)c1 returned Rev-erbA mod inactive, PG9 binder inactive, NR2E3 ag-1 inactive and NR2E3 ag-2 inactive.
CCN1C(=O)c2cccc3c(Cl)ccc1c23 was read as Rev-erbA mod inactive, PG9 binder inactive, NR2E3 ag-1 inactive and NR2E3 ag-2 inactive.
Screening Cc1cc(=S)nc(-c2ccccn2)[nH]1 returned Rev-erbA mod inactive, PG9 binder inactive, NR2E3 ag-1 76, NR2E3 ag-2 inactive, NR2E3 ag conf inactive and VP16 counter inactive.
Screening NS(=O)(=O)c1ccc(CCNc2nn3c(-c4cccc(OC(F)(F)F)c4)cnc3s2)cc1 returned Rev-erbA mod inactive, PG9 binder inactive, NR2E3 ag-1 93.7, NR2E3 ag conf 89.7 and VP16 counter inactive.
`CCOC(=O)CC[C@@H]1CC[C@]2(CCCN(C(=O)c3ccno3)C2)O1` gave Rev-erbA mod inactive.
Cc1sc(NC(=O)/C=C/c2ccc3c(c2)OCO3)nc1-c1ccccc1 was read as Rev-erbA mod inactive, PG9 binder inactive, NR2E3 ag-1 inactive, NR2E3 ag-2 inactive, NR2E3 ag conf 85.0 and VP16 counter inactive.
Screening COc1ccc(NC(=O)C2Cc3c(-c4ccc(Cl)cc4)ccnc3O2)cc1OC (stereo not drawn) returned Rev-erbA mod inactive, PG9 binder inactive, NR2E3 ag-1 78, NR2E3 ag conf 82 and VP16 counter inactive.
`Cc1ccc2c(CN3CCN(c4ccc(Cl)c(Cl)c4)CC3)cc(=O)oc2c1` gave Rev-erbA mod inactive, PG9 binder inactive and NR2E3 ag-1 inactive.
For Cc1ccc(NC(=O)CSc2nnnn2-c2ccc3c(c2)OCO3)cc1C the results were Rev-erbA mod inactive, PG9 binder inactive, NR2E3 ag-1 91, NR2E3 ag-2 inactive, NR2E3 ag conf 100 and VP16 counter inactive.
For CC(=O)Nc1ccc(S(=O)(=O)Nc2ccc3c(c2)CCC3)cc1 the results were Rev-erbA mod inactive, PG9 binder inactive, NR2E3 ag-1 inactive, NR2E3 ag-2 inactive, NR2E3 ag conf inactive and VP16 counter inactive.
`COCCNC(=O)C1C(=O)Nc2ccccc2C(=O)N1Cc1ccccc1` (stereo not drawn) gave Rev-erbA mod inactive and PG9 binder inactive.
C/C(CC(C)(C)C1CCCCC1)=N\NC(N)=S was read as Rev-erbA mod inactive, PG9 binder inactive, NR2E3 ag-1 80.7, NR2E3 ag-2 inactive, NR2E3 ag conf inactive and VP16 counter inactive.
Screening Cc1ccc(-n2c(SCC(=O)c3ccc(O)c(O)c3)nnc2-c2ccccc2)cc1 returned Rev-erbA mod inactive.
O=c1c2c3nc4ccccc4nc3n(CC3CCCO3)c2ncn1CCc1ccccc1 (stereo not drawn) was read as Rev-erbA mod inactive, PG9 binder inactive, NR2E3 ag-1 inactive and NR2E3 ag-2 inactive.
Screening Cc1ccc(Nc2c(-c3ccccn3)nc3cccc(C)n23)cc1 returned Rev-erbA mod inactive, PG9 binder inactive, NR2E3 ag-1 96.4, NR2E3 ag-2 inactive, NR2E3 ag conf 97.5 and VP16 counter 83.0.
For CCCCCCCCN1C(=O)[C@@H](CC(=O)NCCCN2CCCC2=O)C[C@@]2(C(=O)OC)C1=C[C@H](C1CCCC1)O[C@@H]2C the results were Rev-erbA mod inactive and PG9 binder inactive.
For N#CC(c1cccc(Cl)c1)c1ccc2c(C(F)(F)F)cc(C(F)(F)F)nc2n1 (stereo not drawn) the results were Rev-erbA mod inactive, PG9 binder inactive, NR2E3 ag-1 110, NR2E3 ag-2 inactive, NR2E3 ag conf 99 and VP16 counter 91.
`CCOc1ccc(CCNC(=O)Cc2ccccc2)cc1OCC` gave Rev-erbA mod inactive.
Cc1[nH]nc(S(=O)CC(=O)O)c1[N+](=O)[O-] (stereo not drawn) was read as Rev-erbA mod inactive, PG9 binder inactive, NR2E3 ag-1 inactive, NR2E3 ag-2 inactive, NR2E3 ag conf inactive and VP16 counter inactive.
Screening CCC(CO)Nc1cccc2c1S(=O)(=O)N(Cc1cn(Cc3ccc(C(F)(F)F)cc3)nn1)Cc1ccccc1O2 (stereo not drawn) returned Rev-erbA mod inactive.
For O=C(NC(c1ccc(Cl)cc1)c1cccnc1)C1CCN(CCOc2ccc(Cl)cc2Cl)CC1 (stereo not drawn) the results were Rev-erbA mod inactive, PG9 binder inactive and NR2E3 ag-1 inactive.
N#Cc1ccc(Cn2ccc3ccc(-c4ccc5ccn(Cc6ccc(C#N)cc6)c5c4)cc32)cc1 was read as Rev-erbA mod inactive.
O=C(NCc1cccc(Cl)c1)C1Cc2c(-c3ccccc3Oc3ccccc3)ccnc2O1 (stereo not drawn) was read as Rev-erbA mod inactive, PG9 binder inactive and NR2E3 ag-1 inactive.
`O=C(NCc1ccco1)c1ccc2sc([C@@H]3O[C@H](CO)[C@H](O)[C@H](O)[C@H]3O)nc2c1` gave Rev-erbA mod inactive, PG9 binder inactive and NR2E3 ag-1 inactive.
